# Experimental data reported in ChEMBL document CHEMBL1157854, “In-vivo analgesic and anti-inflammatory activities of newly synthesized benzimidazole derivatives” (2010).
# How the values were obtained:
# Mus musculus = experiment: Analgesic activity in Swiss albino mouse assessed as protection against acetic acid-induced writhing at 100 mg/kg, po administered 1 hr prior to acetic acid challenge relative to control measured after 3 hrs; type: functional
# Outline: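 Swiss albino mice (20–25 g), six per group. Baseline writhes counted over 20 min starting 5 min after ip 0.6% acetic acid (10 ml/kg); the same mice were dosed orally the next day, 1 h before acetic acid, and writhes counted again. Protection = (1 − […]) × 100. Mean ± SE; one-way ANOVA with Tukey–Kramer test, p < 0.01.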
# Rattus norvegicus [1] = experiment: Antiinflammatory activity in albino rat assessed as inhibition of carrageenan-induced paw oedema at 100 mg/kg, po measured after 120 mins of carrageenan challenge relative to control; type: functional; settings: 2 h
# Outline: (§1)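 Rat hind paw oedema induced by 0.1 mL 1% carrageenan injected subplantar into the right hind paw. Paw volume measured plethysmographically before carrageenan and at 30, 60, 120 and 180 min after. Percent oedema inhibition calculated versus a saline control group. Six animals per group, mean ± SE; one-way ANOVA with Tukey–Kramer test, p < 0.01.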
# Rattus norvegicus [2] = experiment: Antiinflammatory activity in albino rat assessed as inhibition of carrageenan-induced paw oedema at 100 mg/kg, po measured after 60 mins of carrageenan challenge relative to control; type: functional; settings: 1 h; outline: as §1
# Rattus norvegicus [3] = experiment: Antiinflammatory activity in albino rat assessed as inhibition of carrageenan-induced paw oedema at 100 mg/kg, po measured after 30 mins of carrageenan challenge relative to control; type: functional; settings: 0.5 h; outline: as §1
# Rattus norvegicus [4] = experiment: Antiinflammatory activity in albino rat assessed as inhibition of carrageenan-induced paw oedema at 100 mg/kg, po measured after 180 mins of carrageenan challenge relative to control; type: functional; settings: 3 h; outline: as §1
# Rattus norvegicus [5] = organism: Rattus norvegicus; experiment: animal or person; settings: albino, po, 3 h, read-out: INH
# Rattus norvegicus [6] = organism: Rattus norvegicus; experiment: animal or person; settings: albino, po, 0.5 h, read-out: INH
# Rattus norvegicus [7] = organism: Rattus norvegicus; experiment: animal or person; settings: albino, po, 1 h, read-out: INH
# Rattus norvegicus [8] = organism: Rattus norvegicus; experiment: animal or person; settings: albino, po, 2 h, read-out: INH
Compound,Activity (Mus musculus) [%],inhibition in vivo at 100 mg/kg (Rattus norvegicus [1]) [%],inhibition in vivo at 100 mg/kg (Rattus norvegicus [2]) [%],inhibition in vivo at 100 mg/kg (Rattus norvegicus [3]) [%],inhibition in vivo at 100 mg/kg (Rattus norvegicus [4]) [%],inhibition in vivo at 50 mg/kg (Rattus norvegicus [5]) [%],inhibition in vivo at 50 mg/kg (Rattus norvegicus [6]) [%],inhibition in vivo at 50 mg/kg (Rattus norvegicus [7]) [%],inhibition in vivo at 50 mg/kg (Rattus norvegicus [8]) [%]
Clc1cccc(NCc2nc3ccccc3[nH]2)c1,81.33,41.1,26.6,15.3,44.4,,,,
O=[N+]([O-])c1ccc2nc(CNc3ccc(Br)cc3)[nH]c2c1,79,23.5,20,15.3,22.2,,,,
Brc1ccc2nc(CNc3ccccc3)[nH]c2c1,80,29.4,26.6,7.6,22.2,,,,
Brc1ccc(NCc2nc3ccc(Br)cc3[nH]2)cc1,85.66,23.5,20,,16.6,,,,
COc1ccc(NCc2nc3ccc(Br)cc3[nH]2)cc1,83.33,17.6,13.3,,12.5,,,,
Cc1ccc(NCc2nc3ccc(Br)cc3[nH]2)cc1,88,23.5,20,7.6,16.6,,,,
COc1ccc(NCc2nc3ccccc3[nH]2)cc1,83.33,29.4,26.6,7.6,33.3,,,,
Clc1ccccc1NCc1nc2ccc(Br)cc2[nH]1,80,23.5,20,,22.2,,,,
Clc1cccc(NCc2nc3ccc(Br)cc3[nH]2)c1,89,17.6,26.6,7.6,16.6,,,,
c1ccc(NCc2nc3ccccc3[nH]2)cc1,72.33,41.1,26.6,7.6,38.8,,,,
CS(=O)(=O)Nc1ccc([N+](=O)[O-])cc1Oc1ccccc1 [NIMESULIDE],,,,,,44.4,15.3,26.6,41.1
